In ChEMBL document CHEMBL4190389, “Synthesis and activity of di- or trisubstituted N-(phenoxyalkyl)- or N-{2-[2-(phenoxy)ethoxy]ethyl}piperazine derivatives on the central nervous system” (Bioorg Med Chem Lett, 2018):
Calls of active or inactive are those of the source. The rule behind the calls is not given here.

What was measured:
[1] = target: T1, 5-hydroxytryptamine receptor 7 (Homo sapiens, UniProt P34969); assay: biochemical; type: cell-based, CHO
[2] = target: T2, 5-hydroxytryptamine receptor 1A (Homo sapiens) (UniProt P08908); assay: Antagonist activity at human 5-HT1A receptor expressed in CHO-K1 cells co-expressing Galpha16 assessed as decrease in serotonin-induced calcium mobilization preincubated for 25 mins followed by serotonin challenge measured for 30 secs by aequorin-derived luminescence assay relative to control; type: functional, cell-based
T2 sequence (whole entry): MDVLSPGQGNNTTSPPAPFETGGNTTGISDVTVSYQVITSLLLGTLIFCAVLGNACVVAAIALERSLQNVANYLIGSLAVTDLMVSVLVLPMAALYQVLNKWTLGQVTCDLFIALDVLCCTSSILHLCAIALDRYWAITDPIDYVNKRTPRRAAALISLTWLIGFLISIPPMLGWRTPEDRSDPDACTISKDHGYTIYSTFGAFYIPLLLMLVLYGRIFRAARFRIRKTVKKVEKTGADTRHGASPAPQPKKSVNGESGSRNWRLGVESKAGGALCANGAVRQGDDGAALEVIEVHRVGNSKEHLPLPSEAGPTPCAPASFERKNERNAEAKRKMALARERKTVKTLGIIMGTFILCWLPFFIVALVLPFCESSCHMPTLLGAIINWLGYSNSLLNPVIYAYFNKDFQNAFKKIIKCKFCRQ

[3] = target: T3, 5-hydroxytryptamine receptor 2A (Homo sapiens, UniProt P28223); assay: biochemical; type: cell-based, HEK293
T3 sequence (P28223 whole entry): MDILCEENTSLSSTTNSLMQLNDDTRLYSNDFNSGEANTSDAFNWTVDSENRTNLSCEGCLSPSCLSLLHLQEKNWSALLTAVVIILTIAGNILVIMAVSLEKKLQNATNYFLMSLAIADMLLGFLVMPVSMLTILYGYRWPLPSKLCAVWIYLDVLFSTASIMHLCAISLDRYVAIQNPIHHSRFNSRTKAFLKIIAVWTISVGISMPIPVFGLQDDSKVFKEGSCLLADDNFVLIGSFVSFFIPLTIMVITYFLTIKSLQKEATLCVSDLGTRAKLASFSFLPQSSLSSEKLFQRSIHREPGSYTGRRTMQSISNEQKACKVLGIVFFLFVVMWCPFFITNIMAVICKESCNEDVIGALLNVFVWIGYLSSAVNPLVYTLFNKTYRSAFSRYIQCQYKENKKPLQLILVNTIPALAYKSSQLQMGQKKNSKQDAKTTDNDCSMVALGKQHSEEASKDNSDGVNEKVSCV

[4] = target: 5-hydroxytryptamine receptor 6 (Homo sapiens, UniProt P50406); assay: Displacement of [3H]LSD from recombinant human 5-HT6 receptor expressed in CHO cells cell membranes after 60 mins by liquid scintillation counting method
5-hydroxytryptamine receptor 6, sequence (P50406 whole entry): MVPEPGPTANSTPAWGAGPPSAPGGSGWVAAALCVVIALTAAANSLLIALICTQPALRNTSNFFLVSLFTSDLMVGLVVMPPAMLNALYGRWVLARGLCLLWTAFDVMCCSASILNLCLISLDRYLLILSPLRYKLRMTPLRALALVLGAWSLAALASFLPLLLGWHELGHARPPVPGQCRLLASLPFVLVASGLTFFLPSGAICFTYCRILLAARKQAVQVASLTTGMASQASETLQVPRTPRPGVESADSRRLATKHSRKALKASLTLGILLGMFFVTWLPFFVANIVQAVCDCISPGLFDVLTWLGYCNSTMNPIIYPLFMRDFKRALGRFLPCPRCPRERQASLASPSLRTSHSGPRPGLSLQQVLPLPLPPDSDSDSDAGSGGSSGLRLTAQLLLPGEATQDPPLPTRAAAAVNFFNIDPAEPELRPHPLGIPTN

D(2) dopamine receptor [5] = target: T4, D(2) dopamine receptor (Homo sapiens, UniProt P14416); assay: Antagonist activity at human D2 receptor expressed in CHO-K1 cells co-expressing Galphaqi5 assessed as decrease in apomorphine-induced calcium mobilization preincubated for 30 mins followed by apomorphine challenge measured for 30 secs by aequorin-derived luminescence assay; type: functional, cell-based
T4 sequence (P14416 whole entry): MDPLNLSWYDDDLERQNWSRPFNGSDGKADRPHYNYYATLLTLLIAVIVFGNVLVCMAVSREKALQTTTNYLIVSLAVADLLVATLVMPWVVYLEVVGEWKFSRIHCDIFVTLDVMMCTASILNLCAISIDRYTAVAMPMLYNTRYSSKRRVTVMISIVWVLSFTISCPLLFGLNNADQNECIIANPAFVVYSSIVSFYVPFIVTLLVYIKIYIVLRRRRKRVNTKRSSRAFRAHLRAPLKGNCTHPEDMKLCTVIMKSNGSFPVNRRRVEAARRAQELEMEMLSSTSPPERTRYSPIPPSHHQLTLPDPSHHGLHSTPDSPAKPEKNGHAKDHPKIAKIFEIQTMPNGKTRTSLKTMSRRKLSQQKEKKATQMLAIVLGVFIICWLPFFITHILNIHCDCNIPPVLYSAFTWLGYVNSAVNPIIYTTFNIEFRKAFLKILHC

Mus musculus [6] = assay: Antidepressant-like activity in Albino Swiss CD-1 mouse assessed as immobility time at 5 mg/kg, ip administered 30 mins prior to test measured for last 4 mins of 6 mins observation by forced swim test (reference value: 153.9 to 201.9 secs); type: functional
Mus musculus [7] = assay: Anxiolytic-like activity in Albino Swiss CD-1 mouse assessed as increase in number of punished crossings at 2.5 mg/kg, ip administered for 30 mins prior to test measured for 1 min by four-plate test; type: functional, organism-based
Method in brief: (§1)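 Four-plate test in mice, i.p., 30 min before test; vehicle 0.9% NaCl; doses 1.25–10 mg/kg; number of punished crossings counted; mean ± SEM, n = 8–10 mice per group; ANOVA F statistics.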

[8] = target: T3, 5-hydroxytryptamine receptor 2A; assay: Antagonist activity at human 5-HT2A receptor expressed in CHO-K1 cells co-expressing Galpha16 assessed as decrease in serotonin calcium mobilization preincubated for 30 mins followed by serotonin challenge measured for 30 secs by aequorin-derived luminescence assay; type: functional, cell-based
[9] = target: T1, 5-hydroxytryptamine receptor 7; assay: Agonist activity at human 5-HT7 receptor expressed in CHO-K1 cells assessed as increase in serotonin-induced cAMP level after 1 hr by TR-FRET assay relative to serotonin; type: functional, cell-based
Mus musculus [10] = assay: Anxiolytic-like activity in Albino Swiss CD-1 mouse assessed as increase in number of punished crossings at 5 mg/kg, ip administered for 30 mins prior to test measured for 1 min by four-plate test; type: functional, organism-based
Method in brief: as §1

D(2) dopamine receptor [11] = target: T4, D(2) dopamine receptor; assay: Agonist activity at human D2 receptor expressed in CHO-K1 cells co-expressing Galphaqi5 assessed as increase apomorphine-induced calcium mobilization measured for 30 secs by aequorin-derived luminescence assay relative to apomorphine; type: functional, cell-based
[12] = target: T1, 5-hydroxytryptamine receptor 7; assay: Antagonist activity at human 5-HT7 receptor expressed in CHO-K1 cells assessed as decrease in serotonin-induced cAMP level after 1 hr by TR-FRET assay; type: functional, cell-based
Mus musculus [13] = assay: Antidepressant-like activity in Albino Swiss CD-1 mouse assessed as immobility time at 10 mg/kg, ip administered 30 mins prior to test measured for last 4 mins of 6 mins observation by forced swim test (reference value: 153.9 to 201.9 secs); type: functional
Mus musculus [14] = assay: Anticonvulsant activity in ip dosed Albino Swiss CD-1 mouse assessed as dose required to protect against 50 Hz current-induced seizure; type: functional; details: Swiss CD-1, ip
D(2) dopamine receptor [15] = target: T4, D(2) dopamine receptor; assay: Displacement of [3H]methylspiperonee from recombinant human D2 receptor expressed in HEK293 cells cell membranes after 60 mins by liquid scintillation counting method
[16] = target: T5, 5-hydroxytryptamine receptor 1A (Homo sapiens, UniProt P08908); assay: (§2) Antagonist activity at human 5-HT1A receptor expressed in CHO-K1 cells co-expressing Galpha16 assessed as decrease in serotonin calcium mobilization preincubated for 25 mins followed by serotonin challenge measured for 30 secs by aequorin-derived luminescence assay; type: functional, cell-based
T5 sequence (P08908 whole entry): T2 sequence (whole entry)

[17] = target: T2, 5-hydroxytryptamine receptor 1A (Homo sapiens); assay: as §2; type: functional, cell-based
[18] = target: T6, Alpha-1A adrenergic receptor (Homo sapiens, UniProt P35348); assay: Displacement of [3H]prazosin from recombinant human alpha1 adrenoceptor expressed in CHO cell membranes after 30 mins by liquid scintillation counting method
T6 sequence (P35348 whole entry): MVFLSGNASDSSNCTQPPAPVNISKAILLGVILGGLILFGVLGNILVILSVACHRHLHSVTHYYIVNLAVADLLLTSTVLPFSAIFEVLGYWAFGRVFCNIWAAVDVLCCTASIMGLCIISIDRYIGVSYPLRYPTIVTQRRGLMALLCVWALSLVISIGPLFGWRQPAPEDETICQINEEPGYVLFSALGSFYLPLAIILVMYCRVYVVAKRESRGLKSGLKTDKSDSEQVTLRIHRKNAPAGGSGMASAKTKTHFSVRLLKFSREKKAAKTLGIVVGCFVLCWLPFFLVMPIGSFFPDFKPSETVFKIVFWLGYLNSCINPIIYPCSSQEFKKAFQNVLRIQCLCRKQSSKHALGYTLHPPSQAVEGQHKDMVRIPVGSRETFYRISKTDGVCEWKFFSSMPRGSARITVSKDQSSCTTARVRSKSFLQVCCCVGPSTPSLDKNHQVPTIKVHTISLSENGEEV

Mus musculus [19] = assay: Antidepressant-like activity in Albino Swiss CD-1 mouse assessed as immobility time at 20 mg/kg, ip administered 30 mins prior to test measured for last 4 mins of 6 mins observation by forced swim test (reference value: 153.9 to 201.9 secs); type: functional
[20] = Neurotoxicity in ip dosed Albino Swiss CD-1 mouse assessed as minimum dose required to induce motor impairment treated 30 mins prior to test by rotarod test; type: toxicity, organism-based; details: in vivo
[21] = target: T1, 5-hydroxytryptamine receptor 7; assay: Antagonist activity at human 5-HT7 receptor expressed in CHO-K1 cells assessed as decrease in serotonin-induced cAMP level after 1 hr by TR-FRET assay relative to control; type: functional, cell-based
Mus musculus [22] = assay: Toxicity in Albino Swiss CD-1 mouse assessed as effect on locomotory activity at 1.25 to 5 mg/kg, ip administered for 30 mins prior to test measured for 1 min; type: organism-based; details: in vivo
[23] = Protection index, ratio of TD50 for motor impairment in ip dosed Swiss albino CD-1 mouse to ED50 for protection against 50 Hz current-induced seizures in ip dosed Swiss albino CD-1 mouse; type: toxicity, organism-based, Swiss CD-1; details: in vivo, read-out: Ratio TD50/ED50
Mus musculus [24] = assay: Toxicity in Albino Swiss CD-1 mouse assessed as death at 20 to 40 mg/kg, ip; type: organism-based; details: in vivo
Method in brief: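 Deaths counted in mice during maximal electroshock (MES) seizure testing after i.p. dosing, 6 mice per dose (3 or 1 at some top doses); recorded as number dead/number tested alongside protection and rotarod motor impairment (10 rpm); untreated control group included.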

[25] = target: T5, 5-hydroxytryptamine receptor 1A; assay: Displacement of [3H]8-OH-DPAT from recombinant human 5-HT1A receptor expressed in HEK293 cell membranes after 60 mins by liquid scintillation counting method
[26] = target: T2, 5-hydroxytryptamine receptor 1A (Homo sapiens); assay: Agonist activity at human 5-HT1A receptor expressed in CHO-K1 cells co-expressing Galpha16 assessed as increase in calcium mobilization measured for 30 secs by aequorin-derived luminescence assay relative to serotonin; type: functional, cell-based
[27] = target: T3, 5-hydroxytryptamine receptor 2A; assay: Agonist activity at human 5-HT2A receptor expressed in CHO-K1 cells co-expressing Galpha16 assessed as increase in calcium mobilization measured for 30 secs by aequorin-derived luminescence assay; type: functional, cell-based

T1 sequence (P34969 whole entry): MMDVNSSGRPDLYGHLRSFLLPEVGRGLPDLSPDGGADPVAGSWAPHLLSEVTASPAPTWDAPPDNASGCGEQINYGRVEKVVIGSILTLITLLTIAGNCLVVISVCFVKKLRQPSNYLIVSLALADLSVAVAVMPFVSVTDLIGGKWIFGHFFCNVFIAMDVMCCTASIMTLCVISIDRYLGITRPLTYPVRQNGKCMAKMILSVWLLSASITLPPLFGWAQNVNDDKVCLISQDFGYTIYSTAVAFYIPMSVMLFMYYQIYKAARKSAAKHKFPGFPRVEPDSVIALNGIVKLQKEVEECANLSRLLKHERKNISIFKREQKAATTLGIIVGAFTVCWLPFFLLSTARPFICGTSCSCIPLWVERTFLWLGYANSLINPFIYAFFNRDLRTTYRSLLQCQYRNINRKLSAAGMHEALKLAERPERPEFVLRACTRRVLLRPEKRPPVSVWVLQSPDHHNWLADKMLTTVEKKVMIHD

`COc1ccccc1N1CCN(CCOCCOc2c(C)cc(C)cc2C)CC1.Cl.Cl` showed a Ki [1] of 70 nM, an Emax [2] of 20% and a Ki [3] of 245 nM. The Ki [4] was 2430 nM, the IC50 (D(2) dopamine receptor [5]) was 82 nM and the Kb (D(2) dopamine receptor [5]) was 24.4 nM. For the same compound, the Time (Mus musculus [6]) was 138.5 s, the Activity (Mus musculus [7]) was “Active” and the IC50 [8] was 18200 nM. The Emax [9] was 11%, the Activity (Mus musculus [10]) was “Active” and the Emax (D(2) dopamine receptor [11]) was 1%. It also gave an IC50 [12] of 1840 nM, a Kb [12] of 783 nM and a Time (Mus musculus [13]) of 131.3 s. The ED50 (Mus musculus [14]) was 26.3 mg/kg, the Ki (D(2) dopamine receptor [15]) was 189 nM and the IC50 [16] was 56.8 nM. It also gave a Kb [17] of 13.9 nM, a Ki [18] of 15 nM and a Time (Mus musculus [19]) of 150.6 s. For the same compound, the TD50 at 0.5 h [20] was 31.5 mg/kg, the Emax [21] was 3% and the Activity (Mus musculus [22]) was “Non-Toxic”. The selectivity ratio [23] was 1.19, the Activity (Mus musculus [24]) was “Non-Toxic” and the Ki [25] was 5 nM. The Emax [26] was 3%.
For `CC(N)Cc1c[nH]c2ccc(O)cc12` (centres undefined), the EC50 [27] was 2 nM.
